Bioassay records: PubChem BioAssay, several laboratories
aDG glyco up: alpha-DG glycosylation activation. Pro5-aDG cells, alpha-DG glycosylation AlphaScreen (IIH6); 0% Pro5, 100% B10-LARGE cell signal. activation, % at 10 µM. 360,000 tested, 0.22% active. AID 624168;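 active = activation of at least 8% versus controls, or a plate z-score of at least 8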;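 also: Pro5 are CHO cells carrying HIG-tagged alpha-DG that lacks glycosylation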
V-ATPase pH: alters yeast V-ATPase proton transport; S. cerevisiae, pHLuorin cytosolic pH fluorescence; 350,000 tested, 0.37% active; response, % at 10 µM; AID 504577; in the data active = response mostly above about 7.3%, no sharp cut-off; inactive = mostly below about 5.4%; also: actives read high
Hep lipid drop: hepatic lipid droplet formation modulation; inhibition, % at 6.5 µM; 240,000 tested, 0.4% active; AML12 mouse hepatocytes, oleate lipid droplets, BODIPY imaging;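 active = lipid droplet intensity inhibited by at least 50%, with more than 500 cells counted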
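Assay system: AML12 mouse liver cells | Compound: 6.5 µM single-point dosing | Schedule: Overnight exposure | Technique: Fluorescence imaging, 20x objective, two fields per well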
ADAM17 inh: inhibitors of human ADAM17; 370,000 tested, 0.83% active; inhibition, % at 6.95 µM; P78536; recombinant ADAM17, EDANS/DABCYL FRET peptide cleavage; AID 720648;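 active = inhibition above the mean of compounds lying between control limits plus 3 SD, set per campaign, cut at about 8.5% in these data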;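 also: 0% = DMSO-only wells as the low control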
MPTP inh: blocks calcium-induced mitochondrial swelling. inhibition, % at 10 µM. isolated mouse mitochondria, Ca2+ swelling absorbance, 30 min. 360,000 tested, 1.4% active;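 active = inhibition of 50% or more, scaled per plate between neutral and stimulator controls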;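 also: 0% = DMSO wells given calcium and 100% = 1 mM EGTA wells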
ADAM10 inh: inhibitors of human ADAM10 | 370,000 tested, 0.62% active | inhibition, % at 7 µM | recombinant ADAM10, EDANS/DABCYL FRET peptide cleavage, 3 h;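 active = inhibition above a per-campaign cutoff equal to the mean of compounds falling between control-based bounds plus 3 SD, cut at about 20% in these data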;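 also: 0% = DMSO wells while the 100% control is not disclosed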
Target sequence (O14672 214-748 limits assumed): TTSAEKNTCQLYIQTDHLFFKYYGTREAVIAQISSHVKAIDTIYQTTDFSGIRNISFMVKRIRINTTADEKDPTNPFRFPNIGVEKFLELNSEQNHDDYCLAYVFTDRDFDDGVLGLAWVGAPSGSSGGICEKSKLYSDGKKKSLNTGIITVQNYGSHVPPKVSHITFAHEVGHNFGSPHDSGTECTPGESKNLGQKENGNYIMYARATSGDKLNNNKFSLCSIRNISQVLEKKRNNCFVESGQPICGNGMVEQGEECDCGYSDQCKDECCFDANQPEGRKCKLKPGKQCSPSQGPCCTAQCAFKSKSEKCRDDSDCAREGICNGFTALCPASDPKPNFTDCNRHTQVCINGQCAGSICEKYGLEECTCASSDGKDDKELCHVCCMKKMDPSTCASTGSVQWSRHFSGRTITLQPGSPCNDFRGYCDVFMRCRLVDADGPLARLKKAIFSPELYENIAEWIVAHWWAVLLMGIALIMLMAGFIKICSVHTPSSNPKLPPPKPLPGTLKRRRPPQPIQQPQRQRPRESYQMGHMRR
Rh123 counter: Rhodamine 123 counter-screen of mitochondrial pore hits | isolated mitochondria, membrane potential, Rhodamine 123 fluorescence | shares compounds with MPTP inh | inhibition, % at 10 µM | 5,000 tested, 78% active; in the data active = inhibition above about 22%;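 also: 0% = DMSO vehicle and 100% = positive control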
aDG glyco conf: alpha-DG glycosylation activation, confirmation. shares compounds with aDG glyco up. Pro5-aDG cells, IIH6 AlphaLISA; scaled to LARGE-overexpressing B10 cells as 100%. activation, % at 10 µM (by protocol). 600 tested, 17% active;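 active = activation of at least 7% in one or more replicates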;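 also: cells exposed to compound for two days before detection; 0% = DMSO-treated Pro5 cells and 100% = DMSO-treated B10-LARGE cells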
ADAM10 confirm: human ADAM10 inhibition, confirmation. 2,100 tested, 1% active. ADAM10 QFRET peptide cleavage, EDANS fluorescence. shares compounds with ADAM10 inh. inhibition, % at 6.95 µM;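 active = inhibition above about 20% chosen separately for each screening run, limit read from the data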;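 also: 0% = DMSO wells and 100% = marimastat wells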
ADAM17 counter: counter-screen for ADAM10 exosite inhibitors: inhibitors of human ADAM17. shares compounds with ADAM10 inh. ADAM17 QFRET peptide cleavage, EDANS fluorescence. inhibition, % at 6.95 µM. 2,100 tested, 0.5% active. AID 743214;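 active = mean triplicate inhibition above the solvent-only control wells' mean plus 3 SD, cut at about 12% in these data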;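 also: 0% = DMSO wells and 100% = marimastat wells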
ADAM10 ctr: inhibits human ADAM10 in ADAM17 exosite counter-screen; shares compounds with ADAM17 inh; recombinant ADAM10, EDANS/DABCYL FRET peptide cleavage, 3 h; inhibition, % at 6.95 µM; 2,900 tested, 47% active;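 active = mean inhibition over the triplicate runs exceeds the activity threshold set in the earlier primary screen, cut at about 20% in these data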;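 also: 0% = DMSO wells and 100% = marimastat wells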
ADAM17 confirm: confirmation of inhibitors of human ADAM17; shares compounds with ADAM17 inh; recombinant ADAM17, EDANS/DABCYL QFRET peptide cleavage; inhibition, % at 6.95 µM; 2,900 tested, 65% active; AID 743257;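 active = mean inhibition across replicates above the hit cutoff set in the primary screen, cut at about 8.5% in these data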;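 also: 0% = DMSO wells and 100% = marimastat wells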
An asterisk follows results filed as active; x = no result given. Only some compounds are listed: those with a hit (about 3.1% of all), similar ones and a draw of the others.

SMILES	aDG glyco up	V-ATPase pH	Hep lipid drop	ADAM17 inh	MPTP inh	ADAM10 inh	Rh123 counter	ADAM10 confirm	ADAM17 counter	ADAM10 ctr	ADAM17 confirm	others
CCN(C(=O)c1ccc(C(C)(C)C)cc1)c1nnc(Cn2nnc3ccccc32)s1	7.9*	0	x	9.3*	105*	12	92*	x	x	18	9.5*	aDG glyco conf=3
Cc1ccc(NC(=O)c2c(C(F)(F)F)nn(C)c2SCc2cccc(C(F)(F)F)c2)cc1C	3	-3	x	14*	68*	37*	83*	7	2	45*	25*
Cc1ccc(NC(=O)COC(=O)C2(c3ccc(Cl)cc3)CCCC2)cc1	1	-1	8	11*	78*	32*	82*	9	4	31*	14*
CC(CCc1ccccc1)NC(=O)COC(=O)c1cc(NS(=O)(=O)c2ccc(Cl)c([N+](=O)[O-])c2)ccc1O (stereo unspecified)	0	-2	-5	8.7*	100*	17	89*	x	x	31*	19*
O=C(/C=C/c1ccc([N+](=O)[O-])cc1)Nc1ncc([N+](=O)[O-])s1	0	2	1	-3	83*	4	63*	x	x	x	x
O=C(NC(Nc1ncc(S(=O)(=O)c2ccc([N+](=O)[O-])cc2)s1)(C(F)(F)F)C(F)(F)F)c1ccc(Cl)cc1	0	0	-24	12*	100*	7	87*	x	x	41*	17*
CC(C)Cc1ccc(C(C)C(=O)Nc2ccc(O)cc2)cc1 (stereo unspecified)	2	-2	-5	5	73*	21*	38*	1	1	x	x
O=C(Nc1ccc(Br)c(C(F)(F)F)c1)c1ccccc1	1	3	-25	13*	100*	35*	89*	2	1	25*	15*
FC(F)(F)c1cccc(NC(=S)NCC2COc3ccccc3O2)c1 (stereo unspecified)	0	7	4	9.2*	81*	28*	81*	10	3	44*	18*
O=S1(=O)CC2c3ccccc3CN2CN1CCc1ccccc1 (stereo unspecified)	x	x	x	-3	x	0	x	x	x	x	x
CN1CCN(S(=O)(=O)c2ccc3c(c2)NC(=O)CS3)CC1	0	1	14	-2	0	0	x	x	x	x	x
COCCCN1C(=O)[C@H](CC(=O)N2CCSCC2)[C@]2(C(=O)OC)CCCCC=C12	x	x	x	-3	x	-4	x	x	x	x	x
CC(C)c1ccc(S(=O)(=O)Nc2ccc(SC(F)F)cc2)cc1	0	0	-17	19*	72*	41*	83*	9	3	26*	15*
Cc1ccc(SCCC(=O)Nc2ccc(Br)c(C)c2)cc1	0	-3	-26	12*	86*	19	92*	x	x	31*	17*
Cc1cc(Oc2ccccc2)nc(N)n1	0	5	8	2	-1	3	x	x	x	x	x
CC(=O)c1ccc(N2CCC(c3cc(-c4ccc(Cl)cc4Cl)n[nH]3)CC2)c([N+](=O)[O-])c1	8.8*	2	x	13*	74*	20*	68*	13	4	44*	21*	aDG glyco conf=6
CCn1c(COc2ccc(Cl)cc2)nnc1SCC(=O)Nc1ccccc1-c1ccccc1	x	x	x	9	x	15	x	x	x	x	x
COc1ccc(CN2C(=O)c3cccnc3C2=O)cc1S(=O)(=O)N(C)Cc1ccco1	0	3	-1	-5	-1	-4	x	x	x	x	x
COc1cc(C(=O)Nc2cccc(C)n2)ccc1OCC(=O)N1CCOCC1	0	-1	x	-1	-1	-9	x	x	x	x	x
CC12CCC(=O)C=C1CCC1C2CCC2(C)C(c3csc(N)n3)CCC12 (stereo unspecified)	7.0*	3	x	1	87*	24*	92*	x	x	x	x	aDG glyco conf=3
CCCNC(=O)COC(=O)/C=C/c1ccc(C)o1	0	-2	21	-6	5	-11	x	x	x	x	x
CC(C)C1Nc2c(O)cc(Cl)c([N+](=O)[O-])c2C2C=CCC21 (stereo unspecified)	0	-5	-23	15*	92*	19	78*	x	x	21*	14*
O=S1(=O)c2ccc(N3CCN(Cc4ccccc4F)CC3)cc2Oc2ccccc2CN1Cc1cn(Cc2cccc(F)c2)nn1	x	x	x	1	x	6	x	x	x	x	x
CN1/C(=C/c2cc[n+](C)c3ccccc23)C=Cc2ccccc21	1	5	-71	x	75*	x	59*	x	x	x	x
Cc1nn(S(=O)(=O)c2ccc(Cl)cc2)c(C)c1Sc1ccc([N+](=O)[O-])cc1	0	-4	-1	1	61*	-11	41*	x	x	x	x
COC(=O)C1CN(Cc2ccc(Cl)cc2)CCS(=O)(=O)N1Cc1cn(Cc2ccc(OC)cc2)nn1 (stereo unspecified)	x	x	x	4	x	9	x	x	x	x	x
N#C/C(=C(/O)c1ccco1)c1nc2ccccc2s1	0	0	-5	-2	5	1	x	x	x	x	x
O=C(Cn1c(=O)oc2ccccc21)Nc1ccc(Br)cc1	0	2	-2	-2	0	8	x	x	x	x	x
COC(=O)[C@]12C[C@H](CC(=O)N3CCCC3)C(=O)N(CCc3ccc(OC)c(OC)c3)C1=C[C@H](C(C)(C)C)O[C@@H]2C	x	x	x	1	x	-1	x	x	x	x	x
